Only a sample is shown.
Apaf1 activ: activates human Apaf-1 apoptosome; actives 0.31% (n = 330,000); O14727; activity change, negative = activation, % at 20 µM; Apaf-1 apoptosome caspase-3 activation, DEVD-Rh110 fluorescence; stronger effect = lower value; AID 489031;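 active = activity change at or below -40% at 20 µM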
Target sequence (O14727 whole entry, looked up): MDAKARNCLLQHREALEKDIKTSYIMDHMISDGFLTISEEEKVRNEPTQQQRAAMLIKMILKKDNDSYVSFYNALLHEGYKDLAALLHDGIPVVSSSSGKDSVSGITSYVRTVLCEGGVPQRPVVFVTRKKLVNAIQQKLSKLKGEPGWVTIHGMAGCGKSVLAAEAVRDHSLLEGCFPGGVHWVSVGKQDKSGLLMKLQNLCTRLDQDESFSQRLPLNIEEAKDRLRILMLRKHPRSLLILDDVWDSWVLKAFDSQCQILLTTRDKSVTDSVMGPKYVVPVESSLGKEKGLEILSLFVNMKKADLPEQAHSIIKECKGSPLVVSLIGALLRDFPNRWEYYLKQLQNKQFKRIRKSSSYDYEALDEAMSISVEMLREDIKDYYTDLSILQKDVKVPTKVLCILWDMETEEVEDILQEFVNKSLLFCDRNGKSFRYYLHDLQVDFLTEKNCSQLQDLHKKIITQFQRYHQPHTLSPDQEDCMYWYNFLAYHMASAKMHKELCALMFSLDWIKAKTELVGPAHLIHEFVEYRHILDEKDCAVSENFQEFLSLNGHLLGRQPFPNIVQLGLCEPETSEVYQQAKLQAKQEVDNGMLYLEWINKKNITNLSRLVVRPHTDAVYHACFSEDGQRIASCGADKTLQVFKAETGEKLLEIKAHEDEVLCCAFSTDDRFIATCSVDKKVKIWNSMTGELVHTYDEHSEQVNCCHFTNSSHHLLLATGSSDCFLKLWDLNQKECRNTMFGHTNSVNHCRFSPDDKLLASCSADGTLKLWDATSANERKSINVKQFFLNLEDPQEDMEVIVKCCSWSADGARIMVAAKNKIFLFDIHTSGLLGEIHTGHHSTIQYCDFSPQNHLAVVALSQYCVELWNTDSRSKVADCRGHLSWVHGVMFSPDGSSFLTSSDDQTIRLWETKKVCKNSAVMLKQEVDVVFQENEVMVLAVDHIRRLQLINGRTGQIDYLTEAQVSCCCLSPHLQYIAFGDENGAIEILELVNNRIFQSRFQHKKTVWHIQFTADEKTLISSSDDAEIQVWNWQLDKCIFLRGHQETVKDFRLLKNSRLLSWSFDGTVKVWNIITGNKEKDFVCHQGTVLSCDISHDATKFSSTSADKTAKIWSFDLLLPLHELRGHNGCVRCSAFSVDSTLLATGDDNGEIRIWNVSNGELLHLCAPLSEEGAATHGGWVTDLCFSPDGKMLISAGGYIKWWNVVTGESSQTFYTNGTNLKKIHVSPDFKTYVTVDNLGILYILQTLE
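system = biochemical Apaf-1 apoptosome reconstitution | buffer or medium = 20 mM HEPES pH 7.5 with CHAPS, BSA | also added = dATP and cytochrome c as apoptosome triggers, (Z-DEVD)2-Rh110 substrate | incubation = 30 min compound preincubation and 50 min reaction, both room temperature | measured by = fluorescence, 540 nm emission, 480 nm excitation | read-out basis = Caspase-3 cleavage activity downstream of Apaf-1 activation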
Rh110 interf act: Rh110 signal interference in Apaf-1 activator counter-screen | fluorescence interference (activity change), % at 20 µM, hits read low | Rh110 fluorescence interference, quenched caspase reaction, Ex480/Em540 | shares compounds with Apaf1 activ | AID 504616 | 980 tested, under 10 active;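 active = mean activity change at or below -40% when tested at 20 µM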
Apaf-1 act conf: Apaf-1 (human) activation, single-dose confirmed; shares compounds with Apaf1 activ; reconstituted apoptosome caspase-3 activity, DEVD-Rh110 fluorescence; stronger effect = lower value; activity change, negative = activation, % at 20 µM; actives 5% (n = 980);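 active = mean activity change at or below -40%, meaning activation of 40% or more, at 20 µM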
* hit, by the source's call; nt = no result shown.

SMILES | Apaf1 activ | Rh110 interf act | Apaf-1 act conf
CC1=NN(c2ccccc2)C(=O)/C1=C/c1cccc(C)c1 | 96 | nt | nt
CCCOc1cc(NCc2ccccc2)c2ncn(C(C)C)c2c1 | 44 | nt | nt
O=S(=O)(c1ccc(NC(=S)Nc2ccc(OC(F)F)cc2)cc1)N1CCOCC1 | -66* | 10 | 18
Cc1ccc(Sc2cc(Cl)nc(N)n2)cc1 | -387* | 19 | 8
O=C1C(=C(O)c2ccccc2)C(=O)c2ccccc21 | 41 | nt | nt
O=C(COC(=O)/C=C/c1ccc(OC(F)F)cc1)NC1CCCCCC1 | -64* | 7 | 12
C#CCOCCOCCOCCNc1nc(N2CCN(C(=O)CCCCCCCCCCNC(=O)[C@H]([C@@H](C)CC)n3cc(CCCCN=C(N)N)nn3)CC2)nc(N2CCN(C(=O)CCCCCCCCCCNC(=O)[C@@H]([C@H](C)O)n3cc(C)nn3)CC2)n1 | 45 | nt | nt
CCOC(=O)C1CCN(c2cc3c(cc2NC(=O)c2ccccc2OCC)n(C)c(=O)n3C)CC1 | 40 | nt | nt
CCCNc1c(F)c(F)c2c(C)c3ccccc3nc2c1F | 51 | nt | nt
CN1CCc2nc(SCc3ccc(Cl)cc3)c(C#N)c(-c3cccs3)c2C1 | 83 | nt | nt
O=C1C(NS(=O)(=O)c2cccs2)=C(N2CCN(c3cccc(Cl)c3)CC2)C(=O)c2ccccc21 | 58 | nt | nt
Cc1cccc(C)c1OCC(=O)N(Cc1ccco1)C1CCS(=O)(=O)C1 (stereo unspecified) | -378* | 5 | 0
Cc1ccc(C)c2[nH]c(=O)c(C(c3nnnn3Cc3ccco3)N3CCc4ccccc4C3)cc12 (stereo unspecified) | 71 | nt | nt
Cn1c(=O)c2c(SCC(=O)NC3CCCC3)nc(CC(C)(C)C)nc2n(C)c1=O | -508* | 0 | 8
CC[C@@H](C)[C@@H]1CN([C@@H](CN2CCC[C@H]2CN2C(N)=NC[C@@H]2Cc2ccccc2)C(C)C)C(=N)N1CCCC1CCCC1 | 63 | nt | nt
COc1ccc(C(CCN2CCCC(C)C2)c2c(OC)cc(OC)c3c(-c4ccccc4)cc(=O)oc23)cc1 (stereo unspecified) | 54 | nt | nt
Clc1ccc2nsnc2c1NC1=NCCN1 | -7 | nt | nt
COc1ccc(-c2cc(-c3ccc(F)cc3)nc(N3CCN(C)CC3)n2)cc1 | 65 | nt | nt
COCc1c(C(=O)OCC(=O)NCCN2C(=O)CSC2=O)oc2ccccc12 | -67* | -4 | 5
O=C1NC(=O)[C@@H]2C3c4ccccc4C=CN3[C@H](C(=O)c3cccs3)[C@H]12 (stereo partly specified) | 47 | nt | nt
COc1ccc2c3c(cccc13)N(C)N=C2C | 73 | nt | nt
CC1=NN(c2ccc(Br)cc2)C(=O)/C1=C/c1cccs1 | 96 | nt | nt
CCOC(=O)C(=O)Nc1cc(Cl)ccc1C | -54* | 11 | 10
COC(=O)CCC(=O)OC1(C)C(=O)C=C2C=C(C3CC3)N(Cc3ccccc3)C=C2C1=O (stereo unspecified) | 42 | nt | nt
CC[n+]1c(/C=C/N(C)c2ccccc2)n(-c2ccccc2)c2ccc(-c3nc4ccccc4s3)cc21 | 82 | nt | nt
SMILES | Apaf1 activ | Rh110 interf act | Apaf-1 act conf
O=C(O)CCN1C(=O)/C(=C2\C(=O)N(Cc3ccccc3Cl)c3ccccc32)SC1=S | -121* | -1 | -31
CCCCC[n+]1ccn(C2=C([O-])c3ccccc3C(=O)/C2=N\S(=O)(=O)c2ccc(Cl)cc2)c1 | 70 | nt | nt
O=C(Cc1cc(=O)[nH][nH]1)N/N=C/C(Cl)=C/c1ccccc1 | 49 | nt | nt
CC(C)C(=O)NC(c1cccs1)c1cc([N+](=O)[O-])c2cccnc2c1O (stereo unspecified) | 68 | nt | nt
Cc1ccc(NC(=O)c2ccc(OC(=O)COc3ccc(Cl)cc3C)cc2)cc1 | -486* | -6 | 8
CCC(=O)NC1=C(Cl)C(=O)C(NC(=O)CC)=C(Cl)C1=O | 71 | nt | nt
O=C(COc1ccccc1[N+](=O)[O-])N/N=C/c1ccncc1 | -53* | 9 | 15
CCN(CC)CCn1c(SCC(=O)Nc2ccc3c(c2)CCC3)nc2ccccc2c1=O | 51 | nt | nt
Cc1ccc(S(=O)(=O)NCCN2CCOCC2)c(C)c1C | -48* | 3 | 9
Cc1ccc(C)c(S(=O)(=O)C(C#N)c2nc3ccccc3nc2N2CCCC2)c1 (stereo unspecified) | 87 | nt | nt
CN(CC(=O)Nc1ccc(F)cc1)C(=O)C1CC(=O)N(Cc2ccccc2)C1 (stereo unspecified) | 44 | nt | nt
O=C1Nc2ccccc2Nc2ccc([N+](=O)[O-])cc21 | 43 | nt | nt
COC(=O)C1(C)CCc2cc(OC)ccc2C1=O (stereo unspecified) | -81* | 10 | 12
CC1CCN(C2=C(NS(=O)(=O)c3ccc(Br)cc3)C(=O)c3ccccc3C2=O)CC1 | 54 | nt | nt
COc1ccc(NC(=S)Nc2cccc3ccccc23)cc1OC | 83 | nt | nt
